ChEMBL document CHEMBL4346727, “Synthesis and pharmacological evaluation of novel N-Mannich bases derived from 5,5-diphenyl and 5,5-di(propan-2-yl)imidazolidine-2,4-dione core” (Bioorg Med Chem Lett, 2019)
The source made the active and inactive calls. Unless noted, the calls are words filed in the database; no cut-off is given here.

How the values were obtained:
Mus musculus [1] = assay: Anticonvulsant activity in CD1 mouse assessed as protection against 32 mA current-induced seizure at 50 mg/kg, ip measured after 15 mins by 6 Hz psychomotor seizure test
[2] = Neurotoxicity in ip dosed CD1 mouse and measured after 0.5 hrs by rotarod test; assay type: toxicity, organism-based; conditions: in vivo
Procedure, shortened: (§1)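 Mice dosed intraperitoneally at 30, 100 and 300 mg/kg, then tested on the rotarod at 0.5 h and 4 h. The value recorded is the minimum dose at which neurotoxicity appeared. A dash means no neurotoxicity at the top dose of 300 mg/kg.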

[3] = Neurotoxicity in CD1 mouse at 25 mg/kg, ip measured after 1 hr by rotarod test; conditions: in vivo
Mus musculus [4] = assay: […] in CD1 mouse model assessed as formalin-induced nociception by measuring AUC during acute phase at 11 mg/kg, ip measured for 5 mins by formalin test relative to control; assay type: functional
Mus musculus [5] = assay: Potency index, ratio of phenytoin ED50 to compound ED50 for anticonvulsant activity in ip dosed CD1 mouse by 6 Hz psychomotor seizure test; assay type: functional
Rattus norvegicus [6] = assay: Anticonvulsant activity in Sprague-Dawley rat assessed as protection against 150 mA current-induced seizure at 30 mg/kg, po measured after 1 hr by maximal electroshock seizure test; assay type: functional, organism-based
Procedure, shortened: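 Rats received 30 mg/kg orally and were given maximal electroshock at 0.25, 0.5, 1, 2, 4 and 6 h. Read-out is the number of rats protected out of four.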

Rattus norvegicus [7] = assay: Anticonvulsant activity in po dosed Sprague-Dawley rat assessed as protection against subcutaneous pentylenetetrazole-induced seizures; assay type: functional
[8] = Neurotoxicity in CD1 mouse at 50 mg/kg, ip measured after 30 mins by rotarod test; conditions: in vivo, 0.5 h
Mus musculus [9] = assay: Anticonvulsant activity in ip dosed CD1 mouse assessed as time to peak effect on protection against 32 mA current-induced seizure by 6 Hz psychomotor seizure test; assay type: functional
Procedure, shortened: (§2)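 Median effective doses were quantified in the maximal electroshock, subcutaneous pentylenetetrazole and 6 Hz tests after intraperitoneal dosing in mice or oral dosing in rats, at the time of peak effect. ED50 values are reported with ranges in parentheses.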

Mus musculus [10] = assay: Anticonvulsant activity in CD1 mouse assessed as protection against subcutaneous pentylenetetrazole-induced seizures at 300 mg/kg, ip and measured after 0.5 hrs; assay type: functional, organism-based
Procedure, shortened: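 Mice were screened after intraperitoneal doses of 30, 100 and 300 mg/kg in the maximal electroshock and subcutaneous pentylenetetrazole tests, examined at 0.5 and 4 h. The value recorded is the minimum dose showing activity. No activity up to 300 mg/kg is scored as absent.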

Mus musculus [11] = assay: Antiallodynic activity in CD1 mouse assessed as reduction in oxaliplatin-induced neuropathic pain in early phase by measuring paw withdrawal force at 11 mg/kg, ip measured after 3 hrs by Von Frey test relative to untreated control; assay type: functional; parameters: scale not given: the % may be the effect or the level left
Mus musculus [12] = assay: Antiallodynic activity in CD1 mouse assessed as reduction in oxaliplatin-induced neuropathic pain in late phase by measuring paw withdrawal force at 11 mg/kg, ip measured after 7 days by Von Frey test relative to untreated control; assay type: functional; parameters: scale not given: the % may be the effect or the level left
[13] = Neurotoxicity in CD1 mouse at 50 mg/kg, ip measured after 15 mins by rotarod test; conditions: in vivo, 0.25 h
[14] = Protection index, ratio of TD50 for neurotoxicity in ip dosed CD1 mouse by rotarod test to ED50 for anticonvulsant activity in CD1 mouse by 6 Hz psychomotor seizure test; assay type: toxicity, organism-based; conditions: in vivo, read-out: Ratio TD50/ED50
Mus musculus [15] = assay: Anticonvulsant activity in CD1 mouse assessed as protection against 32 mA current-induced seizure at 25 mg/kg, ip measured after 2 hrs by 6 Hz psychomotor seizure test
[16] = Neurotoxicity in ip dosed CD1 mouse model by rotarod test; assay type: toxicity, organism-based; conditions: in vivo
Mus musculus [17] = assay: Anticonvulsant activity in CD1 mouse assessed as protection against 32 mA current-induced seizure at 50 mg/kg, ip measured after 30 mins by 6 Hz psychomotor seizure test
[18] = Protection index, ratio of TD50 for neurotoxicity in ip dosed CD1 mouse by rotarod test to ED50 for anticonvulsant activity in ip dosed CD1 mouse by maximal electroshock seizure test; assay type: toxicity, organism-based; conditions: in vivo, read-out: Ratio TD50/ED50
Rattus norvegicus [19] = assay: Anticonvulsant activity in po dosed Sprague-Dawley rat assessed as protection against 150 mA current-induced seizures; assay type: functional
Procedure, shortened: as §2

[20] = Neurotoxicity in CD1 mouse at 100 mg/kg, ip and measured after 0.5 to 4 hrs by rotarod test; assay type: toxicity, organism-based; conditions: in vivo
Procedure, shortened: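 Rotarod neurotoxicity screen in mice after intraperitoneal dosing. For the 6 Hz series the count is mice out of four showing neurotoxicity, scored as inability to grasp the rotarod or muscle spasms, at 0.25–4 h. For the initial screen the minimum toxic dose is taken from 30, 100 and 300 mg/kg at 0.5 and 4 h.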

[21] = Neurotoxicity in Sprague-Dawley rat at 30 mg/kg, po measured after 2 hr by rotarod test; assay type: toxicity, organism-based; conditions: in vivo
Procedure, shortened: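 Rats given one oral dose of 30 mg/kg and tested on the rotarod at 0.25, 0.5, 1, 2, 4 and 6 h.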

[22] = Neurotoxicity in CD1 mouse at 25 mg/kg, ip measured after 2 hrs by rotarod test; conditions: in vivo
Rattus norvegicus [23] = assay: Anticonvulsant activity in po dosed Sprague-Dawley rat assessed as time to peak effect on protection against subcutaneous pentylenetetrazole-induced seizures; assay type: functional
Mus musculus [24] = assay: Anticonvulsant activity in CD1 mouse assessed as protection against 32 mA current-induced seizure at 25 mg/kg, ip measured after 4 hrs by 6 Hz psychomotor seizure test
Mus musculus [25] = assay: Anticonvulsant activity in CD1 mouse assessed as protection against 32 mA current-induced seizure at 100 mg/kg, ip measured after 1 hr by 6 Hz psychomotor seizure test
[26] = Neurotoxicity in ip dosed CD1 mouse and measured after 4 hrs by rotarod test; assay type: toxicity, organism-based; conditions: in vivo
Procedure, shortened: as §1

Mus musculus [27] = assay: Anti-inflammatory activity in CD1 mouse model assessed as formalin-induced nociception by measuring AUC during inflammatory phase at 11 mg/kg, ip measured for 5 mins by formalin test relative to control; assay type: functional
Mus musculus [28] = assay: Anticonvulsant activity in CD1 mouse assessed as protection against 32 mA current-induced seizure at 100 mg/kg, ip measured after 2 hrs by 6 Hz psychomotor seizure test
Mus musculus [29] = assay: Anticonvulsant activity in CD1 mouse assessed as protection against 32 mA current-induced seizure at 100 mg/kg, ip measured after 30 mins by 6 Hz psychomotor seizure test
Rattus norvegicus [30] = assay: Anticonvulsant activity in po dosed Sprague-Dawley rat assessed as time to peak effect on protection against 32 mA current-induced seizure by 6 Hz psychomotor seizure test; assay type: functional

CN1CCN(CN2C(=O)NC(c3ccccc3)(c3ccccc3)C2=O)CC1
Activity (Mus musculus [1]): Active
minimal neurotoxic dose [2]: 100 mg/kg
Activity [3]: Non-Toxic
Activity (Mus musculus [4]): 67.52%
Ratio ED50 (Mus musculus [5]): 5
Activity (Rattus norvegicus [6]): Active
ED50 (Rattus norvegicus [7]): > 250 mg/kg
Activity [8]: Non-Toxic
Time (Mus musculus [9]): 1 h
MED (Mus musculus [10]): inactive
Activity (Mus musculus [11]): 53%
Activity (Mus musculus [12]): 61%
Activity [13]: Non-Toxic
selectivity ratio [14]: 6.19
Activity (Mus musculus [15]): inactive
TD50 [16]: 75.5 mg/kg
Activity (Mus musculus [17]): Active
selectivity ratio [18]: 6.78
ED50 (Rattus norvegicus [19]): 38.5 mg/kg
Activity [20]: Toxic
Activity [21]: Non-Toxic
Activity [22]: Non-Toxic
Time (Rattus norvegicus [23]): 2 h
Activity (Mus musculus [24]): inactive
Activity (Mus musculus [25]): Active
MTC [26]: 100 mg/kg
Activity (Mus musculus [27]): 90.3%
Activity (Mus musculus [28]): Active
Activity (Mus musculus [29]): Active
Time (Rattus norvegicus [30]): 2 h
